High-throughput results (PubChem BioAssay)
This is a sample that favours compounds with a hit; in the whole collection about 3% have one here.
TRPC6 activator: activates the mouse TRPC6 cation channel; Q61143; HEK293-TRPC6 membrane potential dye fluorescence; active compounds read high; B-score at 10 µM; hit rate 0.13% among 310,000; AID 2550;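 active means B-score of the integrated fluorescence ratio above library mean plus 3 SD, and starting fluorescence ratio within library mean plus 5 SD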;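 further: higher score means more depolarization so channel activation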
TRPC4 act: opens the mouse TRPC4 cation channel; Q9QUQ5; HEK293 TRPC4beta/mu-opioid, Fluo4 calcium fluorescence; active compounds read high; B-score at 10 µM; hit rate 0.49% among 310,000; AID 2237;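 active means B-score above 5 SD of library B-scores, and initial fluorescence ratio not above library mean plus 5 SD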;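 further: positive B-score marks a calcium rise read as TRPC4 activation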
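Technique: kinetic Fluo4 calcium fluorescence; Test system: TRPC4beta and mu-opioid receptor HEK293 stable cells; Measure: B-scored integrated calcium fluorescence ratio; Benchmarks: low control buffer alone, high control maximal DAMGO; Schedule: 45 min room-temperature Fluo4 loading, 110 s read.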
TRPC4 PAM: TRPC4 (mouse) allosteric potentiation; HEK293 TRPC4beta/mu-opioid, DAMGO EC20, Fluo-4 Ca2+ flux; active compounds read high; B-score at 10 µM; hit rate 0.42% among 310,000; AID 2227;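 active means B-score of calcium response area above 5 SD of library B-scores, with initial fluorescence ratio within 5 SD of library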;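 further: B-score of integrated fluorescence ratio over time as area under calcium response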
Kir21 block: blocks the mouse Kir2.1 inward-rectifier potassium channel; hit rate 0.85% among 310,000; AID 1672; P35561; HEK293-Kir2.1, FluxOR thallium flux fluorescence; active compounds read low; B-score at 10 µM;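 active means fluorescence ratio B-score at or below minus 3 SD of library scores, with starting-brightness B-score within 2 SD, cut at about -4.2 in these data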;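 further: channel flux triggered by added potassium and thallium sulfate stimulus; B-score of peak minus minimum fluorescence over baseline after thallium stimulus; more negative B-score means stronger Kir2.1 block with less thallium influx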
Target sequence (P35561 whole entry, looked up): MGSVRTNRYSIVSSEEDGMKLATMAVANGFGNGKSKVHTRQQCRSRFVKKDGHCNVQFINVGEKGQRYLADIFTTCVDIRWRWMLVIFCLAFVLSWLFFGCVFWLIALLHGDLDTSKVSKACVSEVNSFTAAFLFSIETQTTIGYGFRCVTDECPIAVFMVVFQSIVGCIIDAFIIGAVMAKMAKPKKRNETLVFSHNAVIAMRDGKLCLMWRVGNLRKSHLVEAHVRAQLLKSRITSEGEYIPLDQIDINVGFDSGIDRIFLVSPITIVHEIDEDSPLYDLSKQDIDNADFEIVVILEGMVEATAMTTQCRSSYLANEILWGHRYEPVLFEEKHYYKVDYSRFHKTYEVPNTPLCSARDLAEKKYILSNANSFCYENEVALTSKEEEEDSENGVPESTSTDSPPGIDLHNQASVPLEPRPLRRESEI
TRPC4 inh: TRPC4 (mouse) channel inhibition; HEK293 TRPC4beta/mu-opioid, DAMGO-evoked Fluo4 calcium flux; active compounds read low; hit rate 0.39% among 300,000; B-score at 10 µM;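 active means B-score over 3 SD under the library average, no early fluorescence shift, positive overall ratio signal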
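test system = HEK293 cells with stable TRPC4beta plus mu-opioid receptor expression | detection = Fluo4 Ca2+ flux fluorescence | read-out = integrated fluorescence ratio relative to baseline, converted to per-well B score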
TRPC6 inhibitor: blocks the mouse TRPC6 cation channel | Q61143 | HEK293-TRPC6, membrane potential dye, ACh-evoked depolarization; active compounds read low | B-score at 10 µM | hit rate 1.1% among 310,000 | AID 2553;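 active means B-score under library mean minus 3 SD, initial fluorescence not abnormally high, positive integrated signal ratio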;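 further: B-score derived from integrated fluorescence ratio over the kinetic read; more negative B-score means stronger inhibition of depolarization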
TRPC4 sel inh 2: second check of whether TRPC6 inhibitors also affect mouse TRPC4 | shares compounds with TRPC6 inhibitor | HEK293 TRPC4/MOR, membrane potential dye fluorescence; channel activated by saturating DAMGO dose | inhibition, % at 10 µM | hit rate 42% among 920;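 active means compounds whose fluorescence signal differed from control wells by over 3 SD, either direction, in both duplicate plates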
TRPC4 spec: tests whether TRPC6 inhibitors also affect mouse TRPC4; hit rate 61% among 920; shares compounds with TRPC6 inhibitor; activity change, negative = inhibition, % at 10 µM; HEK293 TRPC4/mu-opioid, membrane potential fluorescence;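 active means rise or fall in signal beyond 3 SD of buffer-only wells in both replicate plates, either sign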;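 further: integrated kinetic ratio of fluorescence range over baseline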
HEK293 MPD ctr 2-1: second check of TRPC6 inhibitor effects in parental HEK293 cells; shares compounds with TRPC6 inhibitor; parental HEK293 membrane potential dye fluorescence; maximal acetylcholine challenge after compound addition; signal change vs control, % at 10 µM; hit rate 31% among 920; AID 2779;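 active means membrane potential signal moving either way by over 3 SD of the maximum-effect control, in both duplicate plates, meaning non-specific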
HEK293 MPD ctr-1: checks TRPC6 inhibitor effects in parental HEK293 cells. shares compounds with TRPC6 inhibitor. hit rate 60% among 920. parental HEK293 membrane potential dye fluorescence. membrane potential signal change, % at 10 µM. AID 2780;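 active means membrane potential signal shifting up or down by more than 3 SD of buffer-only wells, on both duplicate plates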
HEK293 MPD ctr-2: counter-screen for TRPC6 modulators: effect in parental HEK293 cells; shares compounds with TRPC6 inhibitor; AID 488924; membrane potential signal change, % at 10 µM; membrane potential dye fluorescence; hit rate 51% among 2,400;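 active means membrane potential signal moves up or down beyond 5 SD from buffer-only wells, on both duplicate plates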
HEK293 MPD ctr 2-2: second counter-screen for TRPC6 modulators: effect in parental HEK293 cells | shares compounds with TRPC6 inhibitor | membrane potential dye fluorescence; after compound, maximal acetylcholine stimulation | inhibition, % at 10 µM | hit rate 14% among 2,400 | AID 488926;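 active means membrane potential signal drops by more than 5 SD from the mean control signal, in both duplicate plates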;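 further: plate controls were acetylcholine ECmax control wells for no effect and buffer only wells for full effect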
TRPC4/MOR mod: selectivity of TRPC6 modulators against mouse TRPC4. shares compounds with TRPC6 inhibitor. HEK293 TRPC4/mu-opioid, membrane potential fluorescence. percent change from control (negative = decrease, positive = increase), % at 10 µM. hit rate 69% among 2,400;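 active means membrane potential signal moved up or down beyond 5 SD of buffer control wells, in both duplicate plates, actives on both sides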;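 further: plate controls were assay buffer wells for no effect and DAMGO maximal-effect wells for full effect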
TRPC4 ctr inh 2: second check of whether TRPC6 modulators also affect mouse TRPC4. shares compounds with TRPC6 inhibitor. HEK293 TRPC4/mu-opioid, membrane potential dye fluorescence; stimulated with maximal-effect DAMGO. inhibition, % at 10 µM. hit rate 55% among 2,400;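 active means drop in membrane potential signal beyond 5 SD of the control wells in both duplicate plates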;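 further: TRPC4 counter screen for TRPC6 hits run under conditions tuned for TRPC6 not TRPC4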
TRPC6 block conf: confirmation of mouse TRPC6 inhibitors; AID 488960; hit rate 43% among 3,300; shares compounds with TRPC6 inhibitor; inhibition, % at 10 µM; HEK293-TRPC6, membrane potential dye, ACh-evoked depolarization;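 active means fluorescence ratio falls more than 5 SD below the full-stimulation control mean, in both duplicate runs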;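 further: integrated fluorescence ratio of peak minus minimum over baseline after agonist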
TRPC6 act confirm: confirmation of mouse TRPC6 activators | HEK293-TRPC6 membrane potential dye fluorescence, FDSS | activation, % at 10 µM | AID 488961 | shares compounds with TRPC6 inhibitor | hit rate 11% among 2,800;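 active means ratio signal rise beyond 5 SD above unstimulated control wells' mean, seen in both duplicate runs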;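 further: plate controls were buffer EC0 wells for no effect and acetylcholine ECmax response for full effect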
Starred values were filed as active, the others as inactive.

Cc1cc(NC(=O)CNCC(c2ccccc2)N(C)C)c([N+](=O)[O-])cc1C (stereo not drawn) was read as TRPC6 activator inactive, TRPC4 act inactive, TRPC4 PAM inactive, Kir21 block -4.2, TRPC4 inh inactive, TRPC6 inhibitor -9.4*, TRPC4 sel inh 2 64%*, TRPC4 spec -12%*, HEK293 MPD ctr 2-1 inactive, HEK293 MPD ctr-1 -151%*, TRPC6 block conf inactive and TRPC6 act confirm inactive.
`Cc1ccccc1NC(=O)CN1CCOCC1` gave TRPC6 activator 14*, TRPC4 act inactive, TRPC4 PAM inactive, Kir21 block -1.9, TRPC4 inh inactive, TRPC6 inhibitor inactive, HEK293 MPD ctr-2 inactive, HEK293 MPD ctr 2-2 inactive, TRPC4/MOR mod inactive, TRPC4 ctr inh 2 inactive, TRPC6 block conf inactive and TRPC6 act confirm inactive.
`COc1cccc(CNCc2ccco2)c1O` gave TRPC6 activator inactive, TRPC4 act inactive, TRPC4 PAM inactive, Kir21 block -1.1, TRPC4 inh inactive and TRPC6 inhibitor inactive.
CCOC(=O)C1(Cc2ccccc2Cl)CCN(Cc2csc(C(C)=O)c2)CC1 was read as TRPC6 activator inactive, TRPC4 act inactive, TRPC4 PAM inactive, Kir21 block -0.65, TRPC4 inh inactive and TRPC6 inhibitor inactive.
For Cc1ccc(N2CC(O)(c3cccs3)[N+]3=C2CCCC3)cc1 (stereo not drawn) the results were TRPC6 activator inactive, TRPC4 act inactive, TRPC4 PAM inactive, Kir21 block 0.53, TRPC4 inh inactive, TRPC6 inhibitor -5.2*, HEK293 MPD ctr-2 104%*, HEK293 MPD ctr 2-2 inactive, TRPC4/MOR mod 16%*, TRPC4 ctr inh 2 38%* and TRPC6 block conf inactive.
`Cc1ccc(NC(=O)Cc2nnc(SCC(=O)NC3CCCC3)n2C)cc1C` gave TRPC6 activator inactive, TRPC4 act inactive, TRPC4 PAM inactive, Kir21 block 0.26, TRPC4 inh inactive and TRPC6 inhibitor inactive.
Screening O=C(/C=C/NNC(=O)c1ccc(Br)cc1)c1ccccc1 returned TRPC6 activator inactive, TRPC4 act inactive, TRPC4 PAM inactive, Kir21 block -0.89, TRPC4 inh inactive and TRPC6 inhibitor inactive.
For COc1ccc(/C=C2\C(=N)N3N=C(CC(=O)N4CCCCC4)SC3=NC2=O)cc1 the results were TRPC6 activator 12*, TRPC4 act inactive, TRPC4 PAM inactive, Kir21 block 1.8, TRPC4 inh inactive, TRPC6 inhibitor inactive, HEK293 MPD ctr-2 136%*, HEK293 MPD ctr 2-2 inactive, TRPC4/MOR mod 22%*, TRPC4 ctr inh 2 inactive, TRPC6 block conf inactive and TRPC6 act confirm 76%*.
Cc1nc2ccc(NC(=O)c3ccc(Cl)c(S(=O)(=O)N(C)c4ccccc4)c3)cc2s1 was read as TRPC6 activator inactive, TRPC4 act inactive, TRPC4 PAM inactive, Kir21 block 1.6, TRPC4 inh inactive, TRPC6 inhibitor -5.1*, HEK293 MPD ctr-2 inactive, HEK293 MPD ctr 2-2 inactive, TRPC4/MOR mod -26%*, TRPC4 ctr inh 2 inactive, TRPC6 block conf inactive and TRPC6 act confirm inactive.
Fc1ccccc1CNCc1ccc2c(c1)OCO2 was read as TRPC6 activator inactive, TRPC4 act inactive, TRPC4 PAM inactive, Kir21 block 1.8, TRPC4 inh inactive and TRPC6 inhibitor inactive.
`COc1ccccc1OCC(=O)NCCS(=O)(=O)N1CCN(c2ccccc2)CC1` gave TRPC6 activator inactive, TRPC4 act inactive, TRPC4 PAM inactive, Kir21 block -0.43, TRPC4 inh inactive, TRPC6 inhibitor -7.5*, TRPC4 sel inh 2 inactive, TRPC4 spec inactive, HEK293 MPD ctr 2-1 inactive, HEK293 MPD ctr-1 inactive, TRPC6 block conf inactive and TRPC6 act confirm inactive.
COc1ccccc1CNC(=O)C1CC2Cn3c(nc4ccccc43)C2N1C (stereo not drawn) was read as TRPC6 activator 13*, TRPC4 act inactive, TRPC4 PAM inactive, Kir21 block -0.39, TRPC4 inh inactive, TRPC6 inhibitor inactive, HEK293 MPD ctr-2 inactive, HEK293 MPD ctr 2-2 inactive, TRPC4/MOR mod inactive, TRPC4 ctr inh 2 inactive, TRPC6 block conf inactive and TRPC6 act confirm inactive.
Screening CCc1ccccc1OCC(=O)NC1CCCC1 returned TRPC6 activator inactive, TRPC4 act inactive, TRPC4 PAM inactive, Kir21 block -1.6, TRPC4 inh inactive, TRPC6 inhibitor -5.8*, HEK293 MPD ctr-2 112%*, HEK293 MPD ctr 2-2 inactive, TRPC4/MOR mod 20%*, TRPC4 ctr inh 2 inactive and TRPC6 block conf 41%*.
CC1CC(OC(=O)C(O)c2ccccc2)CC(C)(C)N1C (stereo not drawn) was read as TRPC6 activator inactive, TRPC4 act inactive, TRPC4 PAM inactive, Kir21 block -0.53, TRPC4 inh inactive, TRPC6 inhibitor -5.7*, HEK293 MPD ctr-2 inactive, HEK293 MPD ctr 2-2 inactive, TRPC4/MOR mod 8.5%*, TRPC4 ctr inh 2 inactive, TRPC6 block conf 56%* and TRPC6 act confirm inactive.
c1cc2c(cc1C1CCCCC1)c1c3n2CCN=C3CCC1 was read as TRPC6 activator inactive, TRPC4 act inactive, TRPC4 PAM inactive, Kir21 block -0.45, TRPC4 inh inactive and TRPC6 inhibitor inactive.
